ChEMBL document CHEMBL1142735, “Discovery of a new series of centrally active tricyclic isoxazoles combining serotonin (5-HT) reuptake inhibition with alpha2-adrenoceptor blocking activity” (J Med Chem, 2005)

Key:
[1] = target: T1, Alpha-2C adrenergic receptor (Homo sapiens, UniProt P18825); test: Binding affinity for alpha-2C adrenergic receptor
T1 sequence (P18825 whole entry): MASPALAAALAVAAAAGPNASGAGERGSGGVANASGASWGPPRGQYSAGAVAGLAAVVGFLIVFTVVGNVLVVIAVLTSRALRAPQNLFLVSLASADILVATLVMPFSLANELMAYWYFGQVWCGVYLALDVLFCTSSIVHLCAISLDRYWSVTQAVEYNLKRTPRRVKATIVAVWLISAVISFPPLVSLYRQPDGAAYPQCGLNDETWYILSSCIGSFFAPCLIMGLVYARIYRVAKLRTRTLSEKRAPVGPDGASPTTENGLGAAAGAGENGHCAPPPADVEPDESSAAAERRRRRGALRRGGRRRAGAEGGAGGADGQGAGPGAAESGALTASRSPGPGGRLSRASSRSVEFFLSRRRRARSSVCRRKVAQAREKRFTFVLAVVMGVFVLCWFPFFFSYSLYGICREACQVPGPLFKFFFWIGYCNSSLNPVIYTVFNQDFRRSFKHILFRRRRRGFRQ
Summary of the method: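 Human alpha2C receptor stably expressed in CHO cell membranes (5-10 µg protein) in 25 mM glycylglycine, pH 7.6. Competition against [3H]rauwolscine (1 nM), 30 min at 25 °C. Nonspecific binding defined with spiroxatrine (1 µM). Rapid filtration over GF/B, washed with ice-cold 50 mM Tris-HCl pH 8.0, scintillation counting. Sigmoidal curves fitted; Ki by Cheng-Prusoff.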

[2] = target: Rattus norvegicus; test: Effective dose concentration for reversal of medetomidine-Induced loss of righting was determined by subcutaneous administration; type: functional, organism-based
Summary of the method: (§1)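 Male Wistar rats (200-250 g), fasted overnight, given test compound or solvent sc before challenge. Loss of righting induced by medetomidine 0.10 mg/kg iv; reversal means no loss of righting. Excitation induced by pCA 5 mg/10 mL/kg sc and scored 0-3 over 15 min starting 45 min after pCA; inhibition means score <2.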

[3] = target: Rattus norvegicus; test: Effective dose concentration for antagonism ofpCA-Induced excitation was determined by subcutaneous administration; type: functional, organism-based; summary of the method: as §1
[4] = target: Sodium-dependent serotonin transporter (Homo sapiens, UniProt P31645); test: Binding affinity for serotonin transporter
Summary of the method: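 Human platelet membranes (50 µg protein) in 50 mM Tris-HCl pH 7.4 with 120 mM NaCl and 5 mM KCl. Competition against [3H]paroxetine (0.5 nM), 60 min at 25 °C. Nonspecific binding defined with imipramine (1 µM). Filtration over 0.1% PEI-presoaked GF/B, washed with incubation buffer. Sigmoidal fit of specific binding; Ki via Cheng-Prusoff.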

[5] = target: T2, D(4) dopamine receptor (Homo sapiens, UniProt P21917); test: Inhibition of [3H]spiperone binding to Dopamine receptor D4
T2 sequence (P21917 whole entry): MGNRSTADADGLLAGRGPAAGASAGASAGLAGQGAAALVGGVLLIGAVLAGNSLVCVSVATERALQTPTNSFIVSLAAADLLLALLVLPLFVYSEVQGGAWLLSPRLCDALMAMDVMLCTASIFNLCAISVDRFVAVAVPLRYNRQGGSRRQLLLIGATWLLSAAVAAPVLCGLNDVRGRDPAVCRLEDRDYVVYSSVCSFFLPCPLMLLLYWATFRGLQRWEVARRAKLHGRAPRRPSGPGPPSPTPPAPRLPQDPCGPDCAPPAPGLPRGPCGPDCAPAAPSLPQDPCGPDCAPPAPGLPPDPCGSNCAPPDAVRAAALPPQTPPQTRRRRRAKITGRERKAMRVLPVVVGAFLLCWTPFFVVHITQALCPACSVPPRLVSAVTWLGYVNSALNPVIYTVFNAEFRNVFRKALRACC
Summary of the method: (§2)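 Radioligand competition binding on membranes from cell lines carrying the human target, incubated with the labelled ligand under optimized conditions. Separation by filtration, except α1A and D3, which used scintillation proximity assay.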

[6] = target: 5-hydroxytryptamine receptor 2A (Homo sapiens, UniProt P28223); test: Inhibition of [125I]- R91150 binding to 5-hydroxytryptamine 2A receptor; summary of the method: as §2
[7] = target: Histamine H1 receptor (Homo sapiens, UniProt P35367); test: Inhibition of [3H]pyrilamine binding to Histamine H1 receptor
Summary of the method: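 Radioligand competition on membranes from a cell line transfected with the human target, incubated under optimized conditions. Stopped by rapid filtration. Ki by Cheng-Prusoff.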

[8] = target: Sodium-dependent dopamine transporter (Rattus norvegicus, UniProt P23977); test: Inhibition of [3H]WIN-35428 binding to Dopamine transporter of rat striatum; type: tissue-based
Summary of the method: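 Competition binding using rat striatum membranes incubated with the radioligand under optimized conditions, separated by filtration.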

[9] = tested on: Rattus norvegicus; test: Effective dose for antagonism ofpCA-Induced excitation was determined by oral administration; type: functional
Summary of the method: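 Oral pretreatment of overnight-fasted male Wistar rats (200-250 g), then medetomidine 0.10 mg/kg iv (reversal means no loss of righting) or pCA 5 mg/kg sc (excitation scored 0-3 over 15 min from 45 min after pCA; inhibition means score <2). Doses taken from a geometric series.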

[10] = target: T3, 5-hydroxytryptamine receptor 2C (Homo sapiens, UniProt P28335); test: Inhibition of [3H]- mesulergine binding to 5-hydroxytryptamine 2C receptor; summary of the method: as §2
T3 sequence (P28335 whole entry): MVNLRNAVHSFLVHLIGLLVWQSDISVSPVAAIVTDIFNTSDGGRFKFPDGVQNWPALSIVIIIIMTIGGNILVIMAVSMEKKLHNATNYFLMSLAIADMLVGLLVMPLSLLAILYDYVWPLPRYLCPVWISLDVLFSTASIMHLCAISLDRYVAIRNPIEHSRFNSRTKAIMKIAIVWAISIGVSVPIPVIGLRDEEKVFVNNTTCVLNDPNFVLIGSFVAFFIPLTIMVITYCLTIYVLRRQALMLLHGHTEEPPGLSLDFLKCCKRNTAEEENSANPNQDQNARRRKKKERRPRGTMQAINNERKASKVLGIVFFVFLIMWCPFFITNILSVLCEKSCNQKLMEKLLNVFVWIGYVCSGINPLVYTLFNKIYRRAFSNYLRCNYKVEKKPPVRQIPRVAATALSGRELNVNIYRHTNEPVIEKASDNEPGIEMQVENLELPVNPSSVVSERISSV

[11] = target: Norepinephrine transporter (Rattus norvegicus, UniProt Q9WTR4); test: Inhibition of [3H]-nisoxetine binding to Norepinephrine transporter from rat cortex
Summary of the method: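 Radioligand competition on rat cortex membranes, incubated under optimized conditions. Stopped by rapid filtration. Ki by Cheng-Prusoff.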

[12] = target: T4, 5-hydroxytryptamine receptor 1A (Homo sapiens, UniProt P08908); test: Inhibition of [3H]8-OH-DPAT binding to 5-hydroxytryptamine 1A receptor; summary of the method: as §2
T4 sequence (P08908 whole entry): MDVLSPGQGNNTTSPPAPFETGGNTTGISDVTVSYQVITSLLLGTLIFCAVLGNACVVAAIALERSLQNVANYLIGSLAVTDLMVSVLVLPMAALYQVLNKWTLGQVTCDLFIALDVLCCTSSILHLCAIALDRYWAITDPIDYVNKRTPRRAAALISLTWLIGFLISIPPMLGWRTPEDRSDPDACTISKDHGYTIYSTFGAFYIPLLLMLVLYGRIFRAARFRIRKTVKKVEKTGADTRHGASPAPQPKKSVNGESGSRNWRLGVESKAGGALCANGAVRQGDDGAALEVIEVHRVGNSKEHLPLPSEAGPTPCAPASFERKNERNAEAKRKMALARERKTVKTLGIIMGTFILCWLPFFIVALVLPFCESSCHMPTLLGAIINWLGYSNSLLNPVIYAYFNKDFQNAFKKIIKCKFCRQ

[13] = target: T5, Adrenergic receptor alpha-1 (Homo sapiens, UniProt P35348+P25100+P35368); test: Inhibition of [3H]- prazosin binding to alpha-1 adrenergic receptor; type: protein assay; summary of the method: as §2
T5 sequence (P35348 whole entry): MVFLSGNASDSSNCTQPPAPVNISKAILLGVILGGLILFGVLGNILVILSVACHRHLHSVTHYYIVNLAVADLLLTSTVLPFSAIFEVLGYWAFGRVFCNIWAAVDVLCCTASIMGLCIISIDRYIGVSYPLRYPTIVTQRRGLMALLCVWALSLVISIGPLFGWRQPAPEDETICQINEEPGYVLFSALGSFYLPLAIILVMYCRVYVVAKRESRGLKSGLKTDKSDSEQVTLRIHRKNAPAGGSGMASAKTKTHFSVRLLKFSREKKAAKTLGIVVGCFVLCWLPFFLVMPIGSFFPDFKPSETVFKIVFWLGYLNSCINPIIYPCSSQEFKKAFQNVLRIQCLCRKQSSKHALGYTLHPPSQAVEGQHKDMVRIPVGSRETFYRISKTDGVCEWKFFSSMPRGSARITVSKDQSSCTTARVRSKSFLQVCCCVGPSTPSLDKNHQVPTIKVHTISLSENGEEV
T5 sequence (P25100 whole entry): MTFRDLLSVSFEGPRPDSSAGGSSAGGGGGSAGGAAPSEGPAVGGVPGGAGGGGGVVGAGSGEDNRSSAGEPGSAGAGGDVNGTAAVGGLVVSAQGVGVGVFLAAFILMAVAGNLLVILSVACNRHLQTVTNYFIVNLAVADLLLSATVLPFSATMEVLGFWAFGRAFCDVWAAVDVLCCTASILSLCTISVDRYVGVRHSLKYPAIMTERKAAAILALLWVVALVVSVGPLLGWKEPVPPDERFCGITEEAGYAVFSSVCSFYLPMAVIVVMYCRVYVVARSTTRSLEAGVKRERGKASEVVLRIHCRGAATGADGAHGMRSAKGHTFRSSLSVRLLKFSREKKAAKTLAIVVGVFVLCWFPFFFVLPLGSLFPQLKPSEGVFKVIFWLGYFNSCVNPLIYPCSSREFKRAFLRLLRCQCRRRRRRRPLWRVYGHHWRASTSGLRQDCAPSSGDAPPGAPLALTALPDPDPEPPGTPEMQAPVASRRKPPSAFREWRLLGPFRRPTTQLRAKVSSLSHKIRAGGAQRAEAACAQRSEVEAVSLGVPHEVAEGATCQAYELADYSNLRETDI
T5 sequence (P35368 whole entry): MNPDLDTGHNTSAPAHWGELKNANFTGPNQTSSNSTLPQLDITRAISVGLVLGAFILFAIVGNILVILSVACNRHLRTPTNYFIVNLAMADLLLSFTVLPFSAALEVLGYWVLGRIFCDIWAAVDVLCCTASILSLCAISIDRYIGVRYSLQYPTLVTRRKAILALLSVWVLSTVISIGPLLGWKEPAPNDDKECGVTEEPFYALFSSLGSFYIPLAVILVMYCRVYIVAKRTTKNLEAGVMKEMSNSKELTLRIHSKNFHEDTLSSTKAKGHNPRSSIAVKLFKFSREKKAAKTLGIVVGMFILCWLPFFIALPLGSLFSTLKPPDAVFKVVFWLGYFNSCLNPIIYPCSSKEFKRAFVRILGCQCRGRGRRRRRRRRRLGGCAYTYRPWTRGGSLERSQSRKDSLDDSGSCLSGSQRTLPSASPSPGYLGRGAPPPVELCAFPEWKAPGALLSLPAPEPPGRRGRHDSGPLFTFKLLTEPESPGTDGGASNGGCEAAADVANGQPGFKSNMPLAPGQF

[14] = target: D(2) dopamine receptor (Homo sapiens, UniProt P14416); test: Inhibition of [3H]spiperone binding to Dopamine receptor D2; summary of the method: as §2
[15] = target: 5-hydroxytryptamine receptor 7 (Homo sapiens, UniProt P34969); test: Inhibition of [3H]5-HT binding to 5-hydroxytryptamine 7 receptor; summary of the method: as §2
Chain of 5-hydroxytryptamine receptor 7 (P34969 whole entry): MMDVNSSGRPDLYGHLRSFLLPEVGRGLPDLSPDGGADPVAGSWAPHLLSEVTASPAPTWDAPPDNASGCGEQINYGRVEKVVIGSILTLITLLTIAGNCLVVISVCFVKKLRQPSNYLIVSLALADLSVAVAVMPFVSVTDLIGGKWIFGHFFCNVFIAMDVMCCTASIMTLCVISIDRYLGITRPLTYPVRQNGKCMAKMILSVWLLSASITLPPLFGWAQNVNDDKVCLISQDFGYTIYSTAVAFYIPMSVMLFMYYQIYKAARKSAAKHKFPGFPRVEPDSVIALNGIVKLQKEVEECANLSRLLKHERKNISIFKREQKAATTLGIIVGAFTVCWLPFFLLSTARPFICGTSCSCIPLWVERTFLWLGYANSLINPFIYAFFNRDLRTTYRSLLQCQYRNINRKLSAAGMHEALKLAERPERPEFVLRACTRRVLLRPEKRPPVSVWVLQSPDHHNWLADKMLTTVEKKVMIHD

Chain of D(2) dopamine receptor (P14416 whole entry): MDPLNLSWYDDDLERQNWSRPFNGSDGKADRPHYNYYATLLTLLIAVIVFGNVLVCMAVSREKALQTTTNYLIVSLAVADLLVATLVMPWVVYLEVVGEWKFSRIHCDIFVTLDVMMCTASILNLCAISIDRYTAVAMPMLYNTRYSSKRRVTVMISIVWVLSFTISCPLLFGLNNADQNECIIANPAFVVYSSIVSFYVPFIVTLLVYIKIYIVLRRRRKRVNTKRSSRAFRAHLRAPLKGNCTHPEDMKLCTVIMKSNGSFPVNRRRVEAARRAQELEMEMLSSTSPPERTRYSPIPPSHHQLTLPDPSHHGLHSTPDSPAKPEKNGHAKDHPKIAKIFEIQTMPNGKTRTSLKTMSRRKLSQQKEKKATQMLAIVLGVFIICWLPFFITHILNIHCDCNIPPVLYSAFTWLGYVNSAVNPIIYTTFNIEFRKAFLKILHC
Chain of Norepinephrine transporter (Q9WTR4 whole entry): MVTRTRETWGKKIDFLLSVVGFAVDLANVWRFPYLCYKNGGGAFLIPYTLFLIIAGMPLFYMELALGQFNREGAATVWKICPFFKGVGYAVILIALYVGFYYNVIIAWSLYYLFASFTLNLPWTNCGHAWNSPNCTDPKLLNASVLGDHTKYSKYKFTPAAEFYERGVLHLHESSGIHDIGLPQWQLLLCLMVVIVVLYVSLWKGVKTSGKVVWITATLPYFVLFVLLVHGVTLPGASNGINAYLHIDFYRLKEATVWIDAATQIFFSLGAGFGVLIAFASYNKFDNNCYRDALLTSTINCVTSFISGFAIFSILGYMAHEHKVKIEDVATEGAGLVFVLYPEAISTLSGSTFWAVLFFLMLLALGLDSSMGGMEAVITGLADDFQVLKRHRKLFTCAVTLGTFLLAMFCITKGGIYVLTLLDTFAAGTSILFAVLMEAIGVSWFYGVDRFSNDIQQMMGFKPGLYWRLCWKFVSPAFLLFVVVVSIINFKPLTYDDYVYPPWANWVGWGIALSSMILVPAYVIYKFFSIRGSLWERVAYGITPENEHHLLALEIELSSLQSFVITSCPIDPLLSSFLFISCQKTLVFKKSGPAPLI
Chain of 5-hydroxytryptamine receptor 2A (P28223 whole entry): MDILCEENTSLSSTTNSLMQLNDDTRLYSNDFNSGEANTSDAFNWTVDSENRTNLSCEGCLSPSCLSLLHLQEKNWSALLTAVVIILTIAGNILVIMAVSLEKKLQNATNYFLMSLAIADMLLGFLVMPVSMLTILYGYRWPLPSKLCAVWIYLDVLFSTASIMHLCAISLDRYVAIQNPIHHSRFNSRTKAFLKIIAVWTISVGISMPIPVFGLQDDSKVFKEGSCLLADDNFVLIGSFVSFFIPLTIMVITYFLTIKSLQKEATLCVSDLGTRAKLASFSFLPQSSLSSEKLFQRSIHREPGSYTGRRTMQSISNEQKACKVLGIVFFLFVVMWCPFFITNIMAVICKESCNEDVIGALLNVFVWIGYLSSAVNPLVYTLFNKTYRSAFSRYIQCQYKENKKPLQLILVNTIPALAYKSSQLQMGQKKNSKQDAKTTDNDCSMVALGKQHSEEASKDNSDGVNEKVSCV
Chain of Histamine H1 receptor (P35367 whole entry): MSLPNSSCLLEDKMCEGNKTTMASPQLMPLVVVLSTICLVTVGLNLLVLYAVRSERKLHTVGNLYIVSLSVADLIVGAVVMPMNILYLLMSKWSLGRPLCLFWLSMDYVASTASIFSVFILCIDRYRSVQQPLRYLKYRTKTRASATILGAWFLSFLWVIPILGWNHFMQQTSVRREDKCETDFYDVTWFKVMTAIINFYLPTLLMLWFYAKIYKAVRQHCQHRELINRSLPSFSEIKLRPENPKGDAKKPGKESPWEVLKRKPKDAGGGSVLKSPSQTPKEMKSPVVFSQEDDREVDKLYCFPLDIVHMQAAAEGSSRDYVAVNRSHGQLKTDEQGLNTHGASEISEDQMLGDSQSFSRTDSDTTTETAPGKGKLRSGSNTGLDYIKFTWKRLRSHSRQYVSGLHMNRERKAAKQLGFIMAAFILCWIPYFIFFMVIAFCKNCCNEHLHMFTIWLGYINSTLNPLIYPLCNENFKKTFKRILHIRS
Chain of Sodium-dependent dopamine transporter (P23977 whole entry): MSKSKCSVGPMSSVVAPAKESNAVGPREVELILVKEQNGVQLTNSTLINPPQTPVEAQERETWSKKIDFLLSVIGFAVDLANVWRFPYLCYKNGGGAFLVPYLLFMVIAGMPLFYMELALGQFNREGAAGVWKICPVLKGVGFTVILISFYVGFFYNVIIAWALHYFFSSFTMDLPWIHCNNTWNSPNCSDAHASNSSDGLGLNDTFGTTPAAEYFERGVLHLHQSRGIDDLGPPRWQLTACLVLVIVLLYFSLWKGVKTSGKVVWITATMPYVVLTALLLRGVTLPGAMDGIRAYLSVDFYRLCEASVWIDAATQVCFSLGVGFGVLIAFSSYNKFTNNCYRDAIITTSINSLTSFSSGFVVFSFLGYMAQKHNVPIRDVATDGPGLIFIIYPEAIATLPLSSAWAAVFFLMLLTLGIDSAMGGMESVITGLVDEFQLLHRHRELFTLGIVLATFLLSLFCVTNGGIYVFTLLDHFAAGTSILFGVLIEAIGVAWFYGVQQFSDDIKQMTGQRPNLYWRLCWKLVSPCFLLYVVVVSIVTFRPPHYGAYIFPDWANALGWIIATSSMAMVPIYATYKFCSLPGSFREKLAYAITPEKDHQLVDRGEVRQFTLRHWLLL
Chain of Sodium-dependent serotonin transporter (P31645 whole entry): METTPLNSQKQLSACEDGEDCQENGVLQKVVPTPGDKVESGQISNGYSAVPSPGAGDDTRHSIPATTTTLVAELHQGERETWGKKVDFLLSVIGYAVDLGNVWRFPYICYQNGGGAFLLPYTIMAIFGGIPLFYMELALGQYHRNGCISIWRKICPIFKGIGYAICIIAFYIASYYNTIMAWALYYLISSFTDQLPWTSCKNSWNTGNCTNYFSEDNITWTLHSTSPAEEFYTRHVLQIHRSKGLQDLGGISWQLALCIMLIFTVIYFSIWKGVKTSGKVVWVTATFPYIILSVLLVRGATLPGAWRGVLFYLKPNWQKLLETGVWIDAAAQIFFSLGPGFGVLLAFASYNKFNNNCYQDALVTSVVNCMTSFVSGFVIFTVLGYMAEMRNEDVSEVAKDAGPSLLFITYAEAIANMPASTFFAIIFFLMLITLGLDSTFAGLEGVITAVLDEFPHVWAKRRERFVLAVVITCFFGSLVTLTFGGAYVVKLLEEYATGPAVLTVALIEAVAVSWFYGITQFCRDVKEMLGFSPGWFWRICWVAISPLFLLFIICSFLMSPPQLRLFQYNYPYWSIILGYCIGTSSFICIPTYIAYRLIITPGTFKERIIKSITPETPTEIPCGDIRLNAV

Ki [1] [nM] | ED50 [2] [mg/kg] | ED50 [3] [mg/kg] | Ki [4] [nM] | Ki [5] [nM] | Ki [6] [nM] | Ki [7] [nM] | Ki [8] [nM] | Ki [10] [nM] | Ki [11] [nM] | Ki [12] [nM] | Ki [13] [nM] | Ki [14] [nM] | Ki [15] [nM] | Structure (SMILES) | ED50 [9] [mg/kg]
3.6 | 2.5 | 7.9 | 15 |  |  |  |  |  |  |  |  |  |  | COc1cc2c(cc1OC)C1=NO[C@@H](CN3CCN(C/C=C(\C)c4ccccc4)CC3)[C@@H]1CN2 | 
 |  |  |  | 234 | > 1000 | > 1000 | > 1000 | > 1000 | > 1000 | > 1000 | > 1000 | > 1000 |  | COc1cccc2c1CCC[C@H]2CN(C)CCc1ccc2ccoc2c1 | > 10
 |  |  |  |  | > 1000 | > 1000 | > 1000 | > 1000 | 365 | 770 | > 1000 | > 1000 | > 1000 | Fc1ccc2c(c1)CC(CC1CN=CN1)C2 (stereo not drawn) | 
